Screens as filed in PubChem BioAssay.
CYP2C19 inh: human CYP2C19 inhibition. P33261. CYP2C19 Supersomes, luciferin-H EGE luminescence, 30 min. inhibition, % at 5 µM. 96,000 compounds, 21% hits;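 active = CYP2C19 inhibition above a set limit at 5 µM in the primary screen, cut at about 50% in these data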
Target sequence (P33261 whole entry, looked up): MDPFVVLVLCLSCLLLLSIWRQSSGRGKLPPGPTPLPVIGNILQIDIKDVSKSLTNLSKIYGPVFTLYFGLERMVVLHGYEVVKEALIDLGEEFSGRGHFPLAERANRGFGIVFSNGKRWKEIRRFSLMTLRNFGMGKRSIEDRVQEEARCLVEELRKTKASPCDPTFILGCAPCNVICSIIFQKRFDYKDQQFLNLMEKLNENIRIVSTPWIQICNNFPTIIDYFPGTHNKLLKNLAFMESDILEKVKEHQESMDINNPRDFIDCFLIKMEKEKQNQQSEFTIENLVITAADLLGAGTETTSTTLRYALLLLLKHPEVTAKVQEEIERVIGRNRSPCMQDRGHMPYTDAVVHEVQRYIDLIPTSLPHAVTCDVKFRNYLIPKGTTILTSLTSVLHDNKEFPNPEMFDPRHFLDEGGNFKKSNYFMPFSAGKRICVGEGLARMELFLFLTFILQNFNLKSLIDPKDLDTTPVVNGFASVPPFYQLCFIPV
CYP2C9 inh: inhibitors of human CYP2C9 | CYP2C9 Supersomes, luciferin-H conversion, luminescence | inhibition, % at 5 µM | 96,000 compounds, 20% hits | AID 777;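 active = blocking of liver enzyme CYP2C9 beyond about 50% at 5 µM, limit read from the data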
Rev-RRE block: disrupts HIV-1 Rev binding to RRE RNA | P05866 | Rev peptide-RRE RNA binding, FRET | inhibition, % at 8 µM | 97,000 compounds, 0.79% hits;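 active = inhibition above the screen-wide mean plus 3 SD, cut at about 35% in these data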
Target sequence (P05866 whole entry, looked up): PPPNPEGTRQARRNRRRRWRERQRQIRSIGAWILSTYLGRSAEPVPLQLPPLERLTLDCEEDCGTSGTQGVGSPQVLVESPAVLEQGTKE
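Assay system: Rev peptide and RRE RNA, both fluorescently labelled; times: 5 min preincubation and 15 min binding, 25 °C; detection: FRET, ex 480 nm, em 540 and 671 nm; read-out basis: % inhibition from 671/540 nm acceptor-to-donor ratio, scaled between controls; benchmarks: DMSO low control, neomycin B high control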
CYP2C19 activ: cytochrome P450 2C19 (human) activation; P33261; 96,000 tested, under 10 active; recombinant CYP2C19, luciferin-H EGE luminescence; hits give high values; 0 = fully inhibited enzyme, 1 = untreated enzyme; activation factor at 5 µM;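 active = activation factor of at least 2 at 5 µM in the primary screen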
Cav32 inh: human Cav3.2 channel inhibition, primary screen. O95180. Cav3.2-expressing cells, Fluo-4 calcium fluorescence FDSS; hits give low values. B-score at 10 µM. 100,000 compounds, 4% hits;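 active = single-dose well whose peak fluorescence ratio is a statistical outlier from its plate by either plate-standardised score or position-corrected B-score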
CYP2C9 act: activators of human CYP2C9 | P11712 | recombinant CYP2C9, luciferin-H conversion, luminescence; hits give high values; factor 1 = untreated enzyme, 0 = blocked | activation factor at 5 µM | 96,000 compounds, 1.4% hits;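 active = activation factor of 2 or more for CYP2C9 at a 5 µM dose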
Of the large screens only hits and unclear results are named; the others gave an inactive call; [ ] = dose if it differs, or a comment. Most compounds without a hit are left out; they make up all but 27% or so of the library.

O=C1c2ccccc2NC(c2ccc3c(c2)OCO3)N1O (stereo unspecified)	none
COc1ccc(Cl)cc1NC(=O)c1cnc2sccn2c1=O	CYP2C9 act 2.1 (no result: Rev-RRE block)
COc1ccc(CNC(=O)CSc2nc(-c3ccccc3)cc(-c3cccs3)c2C#N)cc1	CYP2C9 inh 69
CC(C)(C)CC(C)(C)Nc1c(-c2ccc(O)cc2)nc2cnccn12	none (no result: CYP2C19 inh, CYP2C9 inh, CYP2C19 activ, CYP2C9 act)
CCOC(=O)c1ccc(N2C(=O)C(O)=C(C(C)=O)C2c2ccc(O)c(OC)c2)cc1 (stereo unspecified)	CYP2C9 inh 81 (no result: Rev-RRE block)
O=C(NC1CCCCC1)C(c1ccco1)N(Cc1ccco1)C(=O)c1ccco1 (stereo unspecified)	CYP2C19 inh 65, CYP2C9 inh 63
Cc1sc(=NC(=O)c2ccco2)n(C)c1-c1ccccc1	CYP2C9 inh 65
Cc1ccc(CNC(=O)[C@H](C)[C@H]2C[C@]2(C)[C@H](NC(=O)OCc2ccccc2)c2ccccc2)o1	none (no result: CYP2C19 inh, CYP2C9 inh, Rev-RRE block, CYP2C19 activ, CYP2C9 act)
CCOC(=O)Cn1c(=N)n(Cc2ccccc2)c2ccccc21	none
N#C/C(C(=O)N1CCOCC1)=C1/SC(Cc2ccccc2)C(=O)N1c1ccccc1 (stereo unspecified)	Rev-RRE block 44
COc1ccc(NC(=O)CSc2ccc3c(c2)OCCO3)cc1OC	CYP2C9 inh 64.2
COc1ccc2c(CC(=O)OCC(=O)N3CCc4ccccc43)coc2c1	none (no result: Rev-RRE block)
O=c1oc(-c2cccc(S(=O)(=O)N3CCOCC3)c2)nc2ccccc12	none (no result: Rev-RRE block)
CCc1ccccc1NC1=NCC(=O)N1C1CCCCC1	CYP2C19 inh 56, CYP2C9 inh 53 (no result: Rev-RRE block)
CCOC(=O)c1cnn(-c2cc(Oc3ccccc3C)ncn2)c1N	none
CCC(C)(C)n1nnnc1C(c1cc2cc(OC)ccc2[nH]c1=O)N1CCc2ccccc21 (stereo unspecified)	CYP2C19 inh 62.6, CYP2C9 inh 99.6
O=C(CSc1ncn[nH]1)N(C1CCCCC1)C1CCCCC1	none
O=C(NCCn1ccc2ccccc21)C1CCCCC1	none (no result: CYP2C19 inh, CYP2C9 inh, Rev-RRE block, CYP2C19 activ, CYP2C9 act)
Cc1cc2c(c(=O)n1Cc1ccc3c(c1)OCO3)C(c1cccnc1)C(C#N)=C(N)O2 (stereo unspecified)	CYP2C9 inh 52
CC(=O)Nc1cc(C(=O)N2CCN(C)CC2)ccc1Sc1ccc(C)cc1	none
COc1ccc(OC)c(NC(=O)CN(c2ccc(C(C)C)cc2)S(=O)(=O)c2c(C)noc2C)c1	CYP2C19 inh 75, CYP2C9 inh 94, Cav32 inh -4.5
CCOc1ccccc1NC(=O)C1CCN(S(=O)(=O)c2ccc(OC)c(OC)c2)CC1	none
CC(C)COn1c(=S)[nH]c2ccccc2c1=O	CYP2C19 inh 59
CCN(CC)c1ccc(NC(=O)c2ccc(Br)o2)cc1	CYP2C19 inh 52 (no result: Rev-RRE block)
CCn1c(SCC(=O)Nc2ccccc2C)nnc1-c1ccccc1O	CYP2C19 inh 57, CYP2C9 inh 51
Cc1ccc(C(=O)N/C(=C/c2ccc(-c3cc(C(F)(F)F)ccc3Cl)o2)C(=O)NCc2cccnc2)cc1	CYP2C9 inh 57.6
Cc1ccc(NC(=O)CC(O)(C(F)(F)F)C(F)(F)F)c(Br)c1	CYP2C19 inh 87, CYP2C9 inh 86
Cc1ccc(F)c(C2C3C=CCC(c4cccc(-c5ccc(N(C)C)cc5)c4)C3C(=O)N2Cc2ccccc2)c1 (stereo unspecified)	none (no result: CYP2C19 inh, CYP2C9 inh, Rev-RRE block, CYP2C19 activ, CYP2C9 act)
CC(C)(C)Cc1nc2ccccc2n1CCc1ccccc1	CYP2C19 inh 85, Cav32 inh -4.3
C=CCNC(=O)CC(=O)N/N=C/c1ccccc1F	CYP2C9 inh 88.9
COCCOC(=O)c1[nH]c2c(c1C)C(=O)CC(c1cc(OC)ccc1OC)C2 (stereo unspecified)	CYP2C9 inh 59 (no result: Rev-RRE block)
c1ccc(-c2cc3c(ccc4nonc43)nn2)cc1	none
O=C(CSc1nnc(-c2cccnc2)n1Cc1ccco1)NCc1ccc2c(c1)OCO2	none
Cc1nc(S(=O)(=O)c2ccc(Cl)cc2)c(NCc2ccccc2)o1	none
COc1ccc(C(C(=O)NC2CCCCC2)N(C(=O)c2cccs2)c2ccc3c(c2)OCO3)cc1 (stereo unspecified)	CYP2C9 inh 53
CC(=O)CCc1ccc2oc(C(=O)O)c(C)c2c1	none
COc1cc(CN2CCC(C(=O)N3CCC(C)CC3)CC2)cc(Br)c1O	none (no result: Cav32 inh)
Clc1cccc(N2CCN(CCNc3nc4ccccc4n4cnnc34)CC2)c1	none (no result: Rev-RRE block)
Cc1ccc(N(CC(=O)NC(C)c2ccccc2)S(=O)(=O)c2cccs2)cc1 (stereo unspecified)	CYP2C19 inh 98, CYP2C9 inh 86
CCC(=O)NS(=O)(=O)c1ccc(-c2c(-c3ccccc3)noc2C)cc1	none (no result: CYP2C19 inh, CYP2C9 inh, Rev-RRE block, CYP2C19 activ, CYP2C9 act)
Cn1cccc1C(=O)NC(=O)COC(=O)c1ccc(O)cc1	CYP2C9 act 4.1
O=C(COc1ccccc1Cl)N1CCN(c2ccc(F)cc2)CC1	CYP2C19 inh 82
CCn1cc(SCC(=O)Nc2cc(C)on2)c2ccccc21	CYP2C19 inh 55.1
O=C(COc1ccc(Cl)cc1)Nc1ccccc1N1CCOCC1	none
CN(C)C(=O)COC(=O)/C=C/c1ccccc1[N+](=O)[O-]	CYP2C9 act 2.1
Cc1c(NC(=O)Nc2ccc(Cl)c(Cl)c2)c(=O)n(-c2ccccc2)n1C	none (no result: Rev-RRE block)
Cc1cccn2c(=O)c3cc(C#N)c(=O)n(Cc4cccnc4)c3nc12	none (no result: Rev-RRE block, Cav32 inh)
Cc1nc2ccc(C(=O)N3CCN(c4ccccn4)CC3)cc2s1	none
CCOC(=O)CSc1n[nH]c(-c2ccco2)n1	none
COc1ccc(Cl)cc1-c1nc(-c2ccc(NC(=O)c3ccncc3)cc2)no1	none (no result: CYP2C19 inh, CYP2C9 inh, CYP2C19 activ, CYP2C9 act)
O=C(N/N=C/c1ccco1)/C(=C/c1cccc([N+](=O)[O-])c1)NC(=O)c1ccccc1	CYP2C19 inh 69
COc1cc(C(=O)Oc2ccccc2N)cc(OC)c1OC	CYP2C9 inh 68 (no result: Rev-RRE block)
O=C(NC1CCCCC1)N1CCCC(c2nc(-c3ccc(S(=O)(=O)N4CCCC4)cc3)no2)C1 (stereo unspecified)	none
OCCN1CCN(Cc2cc(Cl)c3cccnc3c2O)CC1	none
O=C1CC(SCc2nc3ccccc3[nH]2)C(=O)N1c1ccc(F)c(Cl)c1 (stereo unspecified)	CYP2C19 inh 52.4
COc1ccc(C2CC(c3cccs3)=NN2S(=O)(=O)c2ccc(C)cc2)cc1 (stereo unspecified)	none (no result: CYP2C19 inh, CYP2C9 inh, CYP2C19 activ, CYP2C9 act)
COc1cccc(CNC(=O)CSCc2cnn(-c3ccccc3)c2-n2cccc2)c1	CYP2C19 inh 92, CYP2C9 inh 94, Cav32 inh -5.3
O=C1CC(c2ccccc2)CCc2sccc2N1 (stereo unspecified)	CYP2C19 inh 65.8
CCC(Cc1ccccc1)NC(=O)C1CCN(S(=O)(=O)c2c(C)noc2C)CC1 (stereo unspecified)	none
O=C(NC(=S)Nc1cc(C(F)(F)F)ccc1Cl)c1ccccc1	none
